Consider 8 molecules from ChEMBL document CHEMBL4196159 (ACS Med Chem Lett, 2018).

Converted amounts (≈) assume the structure as drawn.

As usually defined, the thermodynamic solubility is solubility found after equilibrating the solid with the medium. As a reminder, the microsomal CLint is a measure of how fast metabolising enzymes remove a compound, apart from limits set by blood flow. Lower therefore signals slow turnover. As a reminder, the logD is the decadic logarithm of the distribution of all forms, ionised or not, between an organic phase and buffer at a given pH. High values mean a more lipophilic compound, low ones a more hydrophilic compound. As a reminder, the bioavailability is dose-corrected exposure relative to a reference, in per cent. A high value points to much systemic uptake.
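For logD in this document: Shake-flask partitioning between octanol and buffer, equilibrated for 30 min before measurement.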

Test system in one series: not listed separately
The series is described as follows: Terminal half life in Beagle dog at 1 mg/kg, iv administered as bolus dose. Format: ADME, organism-based, Canis lupus familiaris. Conditions: in vivo, read-out: beta t1/2 (converted). A digest of the protocol:
(§1)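 Male Han Wistar rats and male Beagle dogs, at least n = 2. Compound given at 1 mg/kg i.v. Parameters derived from plasma concentrations.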
For `C[C@H](Nc1c(C(N)=O)nnc2ccc(-c3ccc(OCCCN(C)C)nc3)cc12)C1CCOCC1`, the half-life was 6.2 h.
For `CNC(=O)c1nnc2ccc(-c3ccc(OCCCN(C)C)nc3)cc2c1N[C@@H](C)C1CCOCC1`, the half-life is 4.7 h.

Test system in a further series: not listed separately
Briefly: physchem. Conditions: phosphate buffer, pH 7.4.
`C[C@H](Nc1c(C(N)=O)nnc2ccc(-c3ccc(OCCN(C)C)nc3)cc12)c1ccn(C)n1` gave a thermodynamic solubility at 24 h of 910 µM (≈ 419 µg/mL).
Turning to `CNC(=O)c1nnc2ccc(-c3ccc(COC)nc3)cc2c1N[C@@H](C)C1CCOCC1`, the thermodynamic solubility at 24 h is 34 µM (≈ 14.8 µg/mL).
Same read-out and setting: as for `CNC(=O)c1nnc2ccc(-c3ccc(OCCN(C)C)nc3)cc2c1N[C@@H](C)C1CCOCC1`, the figure is 990 µM (≈ 474 µg/mL); as for `C[C@H](Nc1c(C(N)=O)nnc2ccc(-c3ccc(OCCCN4CCCC4)nc3)cc12)c1ccn(C)n1`, 490 µM (≈ 245 µg/mL).
Same read-out and setting: for `COCc1ccc(-c2ccc3nnc(C(N)=O)c(N[C@@H](C)C4CCOCC4)c3c2)cn1` the value was more than 1000 µM; for `Cc1cn(C)nc1[C@H](C)Nc1c(C(N)=O)nnc2ccc(-c3ccc(OCCCN4CCCC4)nc3)cc12`, 510 µM (≈ 262 µg/mL).
`C[C@H](Nc1c(C(N)=O)nnc2ccc(-c3ccc(OCCCN(C)C)nc3)cc12)C1CCOCC1` displayed a solubility (thermodynamic) at 24 h of 870 µM (≈ 416 µg/mL).
`CNC(=O)c1nnc2ccc(-c3ccc(OCCCN(C)C)nc3)cc2c1N[C@@H](C)C1CCOCC1` came in with a thermodynamic solubility at 24 h of 880 µM (≈ 434 µg/mL).

Test system in another series: not listed separately
Briefly: Clearance in Han Wistar rat at 1 mg/kg, iv administered as bolus dose or 2 mg/kg, po. In kind it is ADME, organism-based. Conditions: in vivo. In outline:
as §1
On to `C[C@H](Nc1c(C(N)=O)nnc2ccc(-c3ccc(OCCCN(C)C)nc3)cc12)C1CCOCC1`, for which the clearance was determined as 25 mL/min/kg.
In turn, `CNC(=O)c1nnc2ccc(-c3ccc(OCCCN(C)C)nc3)cc2c1N[C@@H](C)C1CCOCC1` had a clearance of 7.8 mL/min/kg.

Test system in the next series: not listed separately
Briefly: Clearance in Beagle dog at 1 mg/kg, iv administered as bolus dose or 2 mg/kg, po. In kind it is ADME, organism-based, Canis lupus familiaris. Conditions: in vivo. A digest of the protocol:
as §1
As to `C[C@H](Nc1c(C(N)=O)nnc2ccc(-c3ccc(OCCCN(C)C)nc3)cc12)C1CCOCC1`, the clearance was found to be 49 mL/min/kg.
For the molecule `CNC(=O)c1nnc2ccc(-c3ccc(OCCCN(C)C)nc3)cc2c1N[C@@H](C)C1CCOCC1`, the clearance was 48 mL/min/kg.

Test system in the next series: not listed separately
Briefly: Volume of distribution in Han Wistar rat at 1 mg/kg, iv administered as bolus dose or 2 mg/kg, po. In kind it is ADME, organism-based. Conditions: in vivo. A digest of the protocol: as §1
On to `C[C@H](Nc1c(C(N)=O)nnc2ccc(-c3ccc(OCCCN(C)C)nc3)cc12)C1CCOCC1`, for which the Vd turned out to be 5.5 L/kg.
In turn, `CNC(=O)c1nnc2ccc(-c3ccc(OCCCN(C)C)nc3)cc2c1N[C@@H](C)C1CCOCC1` displayed a Vd of 2.8 L/kg.

Test system in a further series: not listed separately
The series is described as follows: in vitro. Conditions: human, liver microsomes.
The molecule `C[C@H](Nc1c(C(N)=O)nnc2ccc(-c3ccc(OCCN(C)C)nc3)cc12)c1ccn(C)n1` gave a microsomal CLint at 0.5 h, 1 µM of 25 µL/min/mg.
In turn, `CNC(=O)c1nnc2ccc(-c3ccc(COC)nc3)cc2c1N[C@@H](C)C1CCOCC1` returned a microsomal CLint at 0.5 h, 1 µM of 42 µL/min/mg.
On to `CNC(=O)c1nnc2ccc(-c3ccc(OCCN(C)C)nc3)cc2c1N[C@@H](C)C1CCOCC1`, for which the microsomal CLint at 0.5 h, 1 µM worked out at 26 µL/min/mg.
For the molecule `C[C@H](Nc1c(C(N)=O)nnc2ccc(-c3ccc(OCCCN4CCCC4)nc3)cc12)c1ccn(C)n1`, the microsomal CLint at 0.5 h, 1 µM came out at 10 µL/min/mg.
`COCc1ccc(-c2ccc3nnc(C(N)=O)c(N[C@@H](C)C4CCOCC4)c3c2)cn1` returned a microsomal CLint at 0.5 h, 1 µM of 33 µL/min/mg.
Consider `Cc1cn(C)nc1[C@H](C)Nc1c(C(N)=O)nnc2ccc(-c3ccc(OCCCN4CCCC4)nc3)cc12`, for which the microsomal CLint at 0.5 h, 1 µM worked out at 40 µL/min/mg.
The molecule `C[C@H](Nc1c(C(N)=O)nnc2ccc(-c3ccc(OCCCN(C)C)nc3)cc12)C1CCOCC1` showed a microsomal CLint at 0.5 h, 1 µM of 28 µL/min/mg.
On to `CNC(=O)c1nnc2ccc(-c3ccc(OCCCN(C)C)nc3)cc2c1N[C@@H](C)C1CCOCC1`, for which the microsomal CLint at 0.5 h, 1 µM came to 22 µL/min/mg.

Test system in a further series: not listed separately
The series is described as follows: Intrinsic clearance in dog hepatocytes assessed per million cells at 1 uM measured after 30 mins by HPLC analysis. Conditions: read-out: CLH. In kind it is ADME, cell-based, Canis lupus familiaris, Hepatocyte. In outline: (§2)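 Intrinsic clearance (Clint) measured in fresh dog hepatocytes or cryopreserved human hepatocytes.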
On to `C[C@H](Nc1c(C(N)=O)nnc2ccc(-c3ccc(OCCCN(C)C)nc3)cc12)C1CCOCC1`, for which the hepatocyte CLint at 1 µM stood at 5.1 µL/min/1e6 cells.
In the case of `CNC(=O)c1nnc2ccc(-c3ccc(OCCCN(C)C)nc3)cc2c1N[C@@H](C)C1CCOCC1`, the hepatocyte CLint at 1 µM worked out at 8.8 µL/min/1e6 cells.

Test system in a further series: not listed separately
Briefly: physchem. Conditions: octanol/buffer, pH 7.4.
The molecule `C[C@H](Nc1c(C(N)=O)nnc2ccc(-c3ccc(OCCN(C)C)nc3)cc12)c1ccn(C)n1` came in with a logD at 0.5 h of 1.9.
Turning to `CNC(=O)c1nnc2ccc(-c3ccc(COC)nc3)cc2c1N[C@@H](C)C1CCOCC1`, the logD at 0.5 h was found to be 3.
Take `CNC(=O)c1nnc2ccc(-c3ccc(OCCN(C)C)nc3)cc2c1N[C@@H](C)C1CCOCC1`: the logD at 0.5 h is 2.5.
Still for that read-out and setting: as for `C[C@H](Nc1c(C(N)=O)nnc2ccc(-c3ccc(OCCCN4CCCC4)nc3)cc12)c1ccn(C)n1`, the figure is 1.8.
As to `COCc1ccc(-c2ccc3nnc(C(N)=O)c(N[C@@H](C)C4CCOCC4)c3c2)cn1`, the logD at 0.5 h was determined as 2.7.
Turning to `Cc1cn(C)nc1[C@H](C)Nc1c(C(N)=O)nnc2ccc(-c3ccc(OCCCN4CCCC4)nc3)cc12`, the logD at 0.5 h came to 2.1.
`C[C@H](Nc1c(C(N)=O)nnc2ccc(-c3ccc(OCCCN(C)C)nc3)cc12)C1CCOCC1` registered a logD at 0.5 h of 1.9.
On to `CNC(=O)c1nnc2ccc(-c3ccc(OCCCN(C)C)nc3)cc2c1N[C@@H](C)C1CCOCC1`, for which the logD at 0.5 h came out at 2.3.

Test system in another series: not listed separately
Briefly: Oral bioavailability in rat at 1 mg/kg. In kind it is ADME, organism-based. Conditions: in vivo. In outline: (§3)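 Rats dosed 0.5 mg/kg i.v. and 1 mg/kg orally. Pharmacokinetic parameters taken from plasma levels.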
For the molecule `COCc1ccc(-c2ccc3nnc(C(N)=O)c(N[C@@H](C)C4CCOCC4)c3c2)cn1`, the bioavailability stood at 56%.

Test system in a further series: not listed separately
Briefly: Oral bioavailability in Beagle dog at 2 mg/kg. Format: ADME, organism-based, Canis lupus familiaris. Conditions: in vivo.
Take `C[C@H](Nc1c(C(N)=O)nnc2ccc(-c3ccc(OCCCN(C)C)nc3)cc12)C1CCOCC1`: the bioavailability came to 43%.
As for `CNC(=O)c1nnc2ccc(-c3ccc(OCCCN(C)C)nc3)cc2c1N[C@@H](C)C1CCOCC1`, the bioavailability stood at 35%.

Test system in the next series: not listed separately
The series is described as follows: Volume of distribution at steady state in rat at 0.5 mg/kg, iv or 1 mg/kg, po. Format: ADME, organism-based. Conditions: in vivo, read-out: Vdss. In outline: as §3
Take `COCc1ccc(-c2ccc3nnc(C(N)=O)c(N[C@@H](C)C4CCOCC4)c3c2)cn1`: the Vd came to 0.7 L/kg.

For a further series, the system named is Mus musculus. Briefly: Time at which plasma concentration stays above in-vitro cellular IC50 for ATM autophosphorylation at Ser1981 residue in human HT-29 cells in mouse at 10 mg/kg, po. Format: ADME, organism-based. Conditions: in vivo. In outline: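 Mice given 10 mg/kg orally. Free plasma concentration over time compared with the in vitro cellular ATM IC50.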
Molecule `CNC(=O)c1nnc2ccc(-c3ccc(OCCCN(C)C)nc3)cc2c1N[C@@H](C)C1CCOCC1` registered a Time of more than 12 h.

Test system in another series: not listed separately
Briefly: Terminal half life in Han Wistar rat at 1 mg/kg, iv administered as bolus dose. Conditions: in vivo, read-out: beta t1/2 (converted). Format: ADME, organism-based. A digest of the protocol:
as §1
With `C[C@H](Nc1c(C(N)=O)nnc2ccc(-c3ccc(OCCCN(C)C)nc3)cc12)C1CCOCC1`, the half-life was 4.1 h.
For `CNC(=O)c1nnc2ccc(-c3ccc(OCCCN(C)C)nc3)cc2c1N[C@@H](C)C1CCOCC1`, the half-life was 5.6 h.

Test system in a further series: not listed separately
The series is described as follows: Intrinsic clearance in human cryopreserved hepatocytes assessed per million cells at 1 uM measured after 30 mins by HPLC analysis. In kind it is ADME, cell-based, Hepatocyte. Conditions: read-out: CLH. In outline:
as §2
As for `C[C@H](Nc1c(C(N)=O)nnc2ccc(-c3ccc(OCCCN(C)C)nc3)cc12)C1CCOCC1`, the hepatocyte CLint at 1 µM worked out at 2.8 µL/min/1e6 cells.
Turning to `CNC(=O)c1nnc2ccc(-c3ccc(OCCCN(C)C)nc3)cc2c1N[C@@H](C)C1CCOCC1`, the hepatocyte CLint at 1 µM turned out to be 4.1 µL/min/1e6 cells.

Test system in a further series: not listed separately
Briefly: Clearance in rat at 0.5 mg/kg, iv or 1 mg/kg, po. In kind it is ADME, organism-based. Conditions: in vivo. A digest of the protocol: as §3
Molecule `COCc1ccc(-c2ccc3nnc(C(N)=O)c(N[C@@H](C)C4CCOCC4)c3c2)cn1` showed a clearance of 21 mL/min/kg.

Test system in another series: not listed separately
Briefly: in vitro. Conditions: rat, hepatocytes.
`C[C@H](Nc1c(C(N)=O)nnc2ccc(-c3ccc(OCCN(C)C)nc3)cc12)c1ccn(C)n1` returned a hepatocyte CLint at 0.5 h, 1 µM of 13 µL/min/1e6 cells.
The molecule `CNC(=O)c1nnc2ccc(-c3ccc(COC)nc3)cc2c1N[C@@H](C)C1CCOCC1` returned a hepatocyte CLint at 0.5 h, 1 µM of 5.8 µL/min/1e6 cells.
`CNC(=O)c1nnc2ccc(-c3ccc(OCCN(C)C)nc3)cc2c1N[C@@H](C)C1CCOCC1`: the hepatocyte CLint at 0.5 h, 1 µM was 4.8 µL/min/1e6 cells.
The molecule `C[C@H](Nc1c(C(N)=O)nnc2ccc(-c3ccc(OCCCN4CCCC4)nc3)cc12)c1ccn(C)n1` gave a hepatocyte CLint at 0.5 h, 1 µM of 4.6 µL/min/1e6 cells.
On the same count and under the same terms, as for `COCc1ccc(-c2ccc3nnc(C(N)=O)c(N[C@@H](C)C4CCOCC4)c3c2)cn1`, the figure is 5.6 µL/min/1e6 cells; as for `Cc1cn(C)nc1[C@H](C)Nc1c(C(N)=O)nnc2ccc(-c3ccc(OCCCN4CCCC4)nc3)cc12`, 8.1 µL/min/1e6 cells.
In turn, `C[C@H](Nc1c(C(N)=O)nnc2ccc(-c3ccc(OCCCN(C)C)nc3)cc12)C1CCOCC1` showed a hepatocyte CLint at 0.5 h, 1 µM of 3.4 µL/min/1e6 cells.
Regarding `CNC(=O)c1nnc2ccc(-c3ccc(OCCCN(C)C)nc3)cc2c1N[C@@H](C)C1CCOCC1`, the hepatocyte CLint at 0.5 h, 1 µM came out at 5.7 µL/min/1e6 cells.

Test system in another series: not listed separately
The series is described as follows: Volume of distribution in Beagle dog at 1 mg/kg, iv administered as bolus dose or 2 mg/kg, po. In kind it is ADME, organism-based, Canis lupus familiaris. Conditions: in vivo. A digest of the protocol: as §1
The molecule `C[C@H](Nc1c(C(N)=O)nnc2ccc(-c3ccc(OCCCN(C)C)nc3)cc12)C1CCOCC1` showed a Vd of 20 L/kg.
For the molecule `CNC(=O)c1nnc2ccc(-c3ccc(OCCCN(C)C)nc3)cc2c1N[C@@H](C)C1CCOCC1`, the Vd came out at 14 L/kg.

Test system in another series: not listed separately
The series is described as follows: Oral bioavailability in Han Wistar rat at 2 mg/kg. Format: ADME, organism-based. Conditions: in vivo.
`C[C@H](Nc1c(C(N)=O)nnc2ccc(-c3ccc(OCCCN(C)C)nc3)cc12)C1CCOCC1` showed a bioavailability of 26%.
`CNC(=O)c1nnc2ccc(-c3ccc(OCCCN(C)C)nc3)cc2c1N[C@@H](C)C1CCOCC1`: the bioavailability came to 41%.
